{
  "source": "ChEMBL document CHEMBL1143090",
  "about": "“Structure-activity relationship and liver microsome stability studies of pyrrole necroptosis inhibitors” (Bioorg Med Chem Lett, 2008)",
  "key": {"Jurkat [1]": {"tested_on": "Jurkat", "test": "Inhibition of TNF-alpha-induced necroptosis in FADD-deficient human Jurkat T cells", "assay_type": "functional, cell-based", "method_in_brief": "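FADD-deficient variant of human Jurkat T cells given 10 ng/mL human TNF-α alongside increasing test compound concentrations for 24 h. Viability read by ATP-based assay; EC50 from the concentration series.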"}, "[2]": {"test": "Metabolic stability assessed as half life in mouse liver microsomes", "assay_type": "ADME, Microsome", "method_in_brief": "(§1)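 Pooled mouse liver microsomes (0.5 mg/mL protein) with 3 µM final compound and 1 mM NADPH, sampled at 0, 5, 15, 30, 60 min; no-NADPH incubation as negative control. Methanol quench, LC/MS (N=3) against internal standard; ln peak-area ratio vs time slope gives k, t1/2 = 0.693/k, CLint = V(0.693)/t1/2.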"}, "[3]": {"test": "Intrinsic clearance in mouse liver microsome", "assay_type": "ADME", "conditions": "liver microsomes", "method_in_brief": "as §1"}, "Jurkat [4]": {"tested_on": "Jurkat", "test": "Inhibition of necroptosis in TNF-alpha-induced human Jurkat T cells assessed as cell viability at 30 uM after 24 hrs", "assay_type": "functional, cell-based", "method_in_brief": "(§2)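 FADD-deficient Jurkat, L929 and mouse adult lung fibroblast cells exposed 24 hr to 10 ng/mL human TNF-α and/or 100 µM zVAD.fmk, with compound at 30 µM. ATP-based viability, normalized to compound-treated cells without necroptotic stimulus (100%); N = 2, standard deviation.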"}, "L929 [5]": {"tested_on": "L929", "test": "Inhibition of necroptosis in zVAD-induced mouse L929 cells assessed as cell viability at 30 uM after 24 hrs", "assay_type": "functional, cell-based", "method_in_brief": "as §2"}, "L929 [6]": {"tested_on": "L929", "test": "Inhibition of necroptosis in TNF-alpha-induced mouse L929 cells assessed as cell viability at 30 uM after 24 hrs", "assay_type": "functional, cell-based", "method_in_brief": "as §2"}, "Mus musculus": {"species": "Mus musculus", "test": "Inhibition of necroptosis in zVAD-induced mouse fibroblast assessed as cell viability at 30 uM after 24 hrs", "assay_type": "functional", "method_in_brief": "as §2"}},
  "note": "Activity calls are given as the source filed them. No cut-off for these calls is given here.",
  "data": [
    {"smiles": "CCn1c(Br)ccc1C(=O)NCc1c(F)cccc1Cl", "values": [
      {"measurement": "EC50", "setting": "Jurkat [1]", "value": 2.4, "unit": "µM"}
    ]},
    {"smiles": "Cn1c(Cl)ccc1C(=O)NCc1c(F)cccc1Cl", "values": [
      {"measurement": "EC50", "setting": "Jurkat [1]", "value": 0.74, "unit": "µM"}
    ]},
    {"smiles": "CC(c1ccccc1)n1cccc1C(=O)NCc1c(F)cccc1Cl", "note": "(centres undefined)", "values": [
      {"measurement": "EC50", "setting": "Jurkat [1]", "value": "> 20", "unit": "µM"}
    ]},
    {"smiles": "Cn1c(C#N)ccc1S(=O)(=O)NCc1c(F)cccc1Cl", "values": [
      {"measurement": "EC50", "setting": "Jurkat [1]", "value": "> 20", "unit": "µM"}
    ]},
    {"smiles": "CC(C)n1c(C#N)ccc1C(=O)NCc1c(F)cccc1Cl", "values": [
      {"measurement": "EC50", "setting": "Jurkat [1]", "value": 1.4, "unit": "µM"}
    ]},
    {"smiles": "CCn1c(C#N)ccc1C(=O)NCc1c(F)cccc1Cl", "values": [
      {"measurement": "EC50", "setting": "Jurkat [1]", "value": 1.9, "unit": "µM"}
    ]},
    {"smiles": "O=C(NCc1c(F)cccc1Cl)c1cccn1Cc1ccccc1", "values": [
      {"measurement": "EC50", "setting": "Jurkat [1]", "value": "> 20", "unit": "µM"}
    ]},
    {"smiles": "CC(C)n1cccc1C(=O)NCc1c(F)cccc1Cl", "values": [
      {"measurement": "EC50", "setting": "Jurkat [1]", "value": 0.44, "unit": "µM"}
    ]},
    {"smiles": "Cn1c(C#N)ccc1C(=O)NCc1c(F)cccc1Cl", "values": [
      {"measurement": "EC50", "setting": "Jurkat [1]", "value": 0.34, "unit": "µM"}
    ]},
    {"smiles": "CC(C)n1cccc1C(=O)N[C@H](C)c1c(F)cccc1Cl", "values": [
      {"measurement": "EC50", "setting": "Jurkat [1]", "value": "> 20", "unit": "µM"}
    ]},
    {"smiles": "Cc1ccn(C(C)C)c1C(=O)NCc1c(F)cccc1Cl", "values": [
      {"measurement": "EC50", "setting": "Jurkat [1]", "value": 7.8, "unit": "µM"}
    ]},
    {"smiles": "CC(NC(=O)c1cccn1C(C)C)c1c(F)cccc1Cl", "note": "(racemic)", "values": [
      {"measurement": "EC50", "setting": "Jurkat [1]", "value": 2.1, "unit": "µM"}
    ]},
    {"smiles": "O=C(NCc1c(F)cccc1Cl)c1ccc[nH]1", "values": [
      {"measurement": "EC50", "setting": "Jurkat [1]", "value": "> 20", "unit": "µM"}
    ]},
    {"smiles": "CC(C)n1cccc1C(=O)N[C@@H](C)c1c(F)cccc1Cl", "values": [
      {"measurement": "EC50", "setting": "Jurkat [1]", "value": 0.52, "unit": "µM"}
    ]},
    {"smiles": "Cc1ccccc1C(=O)NCc1c(F)cccc1Cl", "values": [
      {"measurement": "half-life", "setting": "[2]", "value": 3.23, "unit": "h"},
      {"measurement": "microsomal CLint", "setting": "[3]", "value": 7.13, "unit": "µL/min/mg"}
    ]},
    {"smiles": "CN1C(=O)C(Cc2c[nH]c3ccccc23)NC1=S", "note": "(racemic) [NECROSTATIN]", "values": [
      {"measurement": "EC50", "setting": "Jurkat [1]", "value": 0.05, "unit": "µM"},
      {"measurement": "Activity", "setting": "Jurkat [4]", "value": "Active"},
      {"measurement": "Activity", "setting": "L929 [5]", "value": "Active"},
      {"measurement": "Activity", "setting": "L929 [6]", "value": "Active"},
      {"measurement": "Activity", "setting": "Mus musculus", "value": "Active"}
    ]},
    {"smiles": "Cc1ccn(C)c1C(=O)NCc1c(F)cccc1Cl", "values": [
      {"measurement": "EC50", "setting": "Jurkat [1]", "value": "> 20", "unit": "µM"}
    ]},
    {"smiles": "Cn1cccc1C(=O)NCc1c(F)cccc1Cl", "values": [
      {"measurement": "EC50", "setting": "Jurkat [1]", "value": 0.9, "unit": "µM"}
    ]},
    {"smiles": "CN(Cc1c(F)cccc1Cl)C(=O)c1cccn1C", "values": [
      {"measurement": "EC50", "setting": "Jurkat [1]", "value": "> 20", "unit": "µM"}
    ]},
    {"smiles": "CCCCC(NC(=O)c1cccn1C(C)C)c1c(F)cccc1Cl", "note": "(racemic)", "values": [
      {"measurement": "EC50", "setting": "Jurkat [1]", "value": "> 20", "unit": "µM"}
    ]},
    {"smiles": "C[C@H](NC(=O)c1snnc1C1CC1)c1c(F)cccc1Cl", "values": [
      {"measurement": "half-life", "setting": "[2]", "value": 0.542, "unit": "h"},
      {"measurement": "microsomal CLint", "setting": "[3]", "value": 42.6, "unit": "µL/min/mg"},
      {"measurement": "Activity", "setting": "Jurkat [4]", "value": "Active"},
      {"measurement": "Activity", "setting": "L929 [5]", "value": "Active"},
      {"measurement": "Activity", "setting": "L929 [6]", "value": "Active"},
      {"measurement": "Activity", "setting": "Mus musculus", "value": "Active"}
    ]},
    {"smiles": "CC(C)n1cc(C#N)cc1C(=O)NCc1c(F)cccc1Cl", "values": [
      {"measurement": "EC50", "setting": "Jurkat [1]", "value": "> 20", "unit": "µM"}
    ]},
    {"smiles": "Cc1cc[nH]c1C(=O)NCc1c(F)cccc1Cl", "values": [
      {"measurement": "EC50", "setting": "Jurkat [1]", "value": 4.9, "unit": "µM"}
    ]},
    {"smiles": "Cn1cc(C#N)cc1C(=O)NCc1c(F)cccc1Cl", "values": [
      {"measurement": "EC50", "setting": "Jurkat [1]", "value": "> 20", "unit": "µM"}
    ]}
  ]
}
